Experimental data from different studies.
Each line is one published result; the experiments were not run side by side.
Target: Tyrosine-protein kinase Fes/Fps (FES, Homo sapiens, UniProt P07332)

SMILES	test	setting	quantity	result
Cc1ccc(C(=O)Nc2ccc(CN3CCN(C)CC3)c(C(F)(F)F)c2)cc1C#Cc1cnc2cccnn12	enzyme activity	23.5 nM	remaining activity	100%
Cc1ccc(C(=O)NCc2ccsc2)cc1C#Cc1cn(C(C)C)c2ncnc(N)c12	enzyme activity, inhibitor	1 µM	activity vs control	93%
c1nc2c(Nc3ccc4c(c3)OCCO4)nc(Nc3ccc4c(c3)OCCO4)nc2[nH]1	enzyme activity, inhibitor	10 µM	activity vs control	62%
C=CC(=O)Nc1cc(Nc2nccc(Nc3cc(Cl)c(F)cc3C(C)(C)O)n2)c(OC)cc1N1CC[C@@H](N(C)C)C1	enzyme activity, inhibitor	1 µM	inhibition	65%
Cc1ccc(NC(=O)c2ccc(CN3CCN(C)CC3)cc2)cc1Nc1nccc(-c2cncc(-c3oncc3C)c2)n1	enzyme activity, inhibitor	0.5 µM	remaining activity	≤ 50%
COc1cc2nccc(Oc3ccc(NC(=O)c4c5n(n(-c6ccc(F)cc6)c4=O)CCCC5)cc3)c2cc1OC	enzyme activity, inhibitor	0.1 µM	inhibition	-3%
COc1ccc2c(c1)O[C@H](c1ccc(OC)c(OC)c1)C[C@@H]2NC(=O)C1(c2ccc3c(c2)OC(F)(F)O3)CC1	cell-free assay, competition with immobilised ligand	1 µM	remaining binding	97%
CC/C(=N\NC(=O)NCc1cccc(O)c1)c1ccc(O)c(C)c1O	enzyme activity, inhibitor	0.1 µM	inhibition	1.2%
C[C@@H]1CN(c2cc(-c3nn(C)c4ccc(OC5(C)CC5)cc34)ncn2)C[C@H](C)O1	cell-free assay, competition with immobilised ligand	1 µM	remaining binding	93%
CC(C)(C)c1nc2c(s1)c1nc(N)ncc1c1ccc(NS(=O)(=O)c3c(F)cccc3F)c(F)c12	enzyme activity, inhibitor, radiometric	1 µM	remaining activity	93%
O=C1NC(=O)c2cc(Nc3ccc(F)cc3)c(Nc3ccc(F)cc3)cc21	cell-free assay	0.5 µM	remaining signal	99.5%
CCC(=O)N[C@@H]1CC[C@H](C(=O)N(C)c2ccc(-c3nc4ccccc4o3)cc2)C1	cell-free assay, competition with immobilised ligand	1 µM	remaining binding	96%
O=C(Nc1cnn(-c2csc(C(=O)NC3COC3)c2)c1)Nc1ccccc1Cl	enzyme activity, inhibitor	5 µM	remaining activity	99.3%
CN(c1ccnc(CNc2nc(Nc3ccc4c(c3)CC(=O)N4)ncc2C(F)(F)F)n1)S(C)(=O)=O	cell-free assay, competition with immobilised ligand	1 µM	remaining binding	74%
COc1cc2ncnc(Nc3ccc(Oc4ccccc4)cc3C)c2cc1OC	enzyme activity, inhibitor	1 µM	inhibition	27%
CNCc1ccc(-c2cc(-c3nc(-c4ccc(S(=O)(=O)C(C)C)cc4)cnc3N)on2)cc1	enzyme activity, inhibitor	2 µM	inhibition	0%
CSc1cccnc1N1CCN(Cc2nc3ccccc3[nH]2)CC1	cell-free assay, competition with immobilised ligand	1 µM	remaining binding	98%
Cc1sc(C(=O)NC2COC2)cc1-n1cc(NC(=O)Nc2c(F)cccc2Cl)cn1	enzyme activity, inhibitor	10 µM	remaining activity	93.7%
CS(=O)(=O)N1CCCC(NC(=O)[C@H](CCC2CCCCC2)NC(=O)c2ccc(CNC(=O)c3cnc4ccccn34)cc2)C1 (stereo partly shown)	cell-free assay, competition with immobilised ligand	0.1 µM	remaining binding	100%
CC(C)(O)[C@H]1CC[C@H](Nc2ccc3ncc(-c4cccc(C(F)(F)F)c4)n3n2)CC1	enzyme activity, inhibitor	1 µM	remaining activity	95.4%
NS(=O)(=O)c1cc(NC(=O)Cc2ccccc2)ccc1Oc1cccc(Cl)c1	cell-free assay, competition with immobilised ligand	1 µM	remaining binding	92%
CNC(=O)c1cc(Oc2ccc(NC(=O)Nc3ccc(Cl)c(C(F)(F)F)c3)cc2)ccn1	cell-free assay	0.5 µM	remaining signal	104%
